High-throughput results from PubChem BioAssay.
XBP1 UPR activ: activators of adaptive arm of unfolded protein response (XBP1); CHO-XBP1 luciferase reporter, IRE1-XBP1 UPR activation, luminescence; percent of tunicamycin response, DMSO as zero; activation, % at 20 µM; hit rate 0.33% among 330,000; AID 463104;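 active = versus positive control, 20 µM dose yields 30% or more activation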;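 also: 100% = tunicamycin at 10 µg/mL and 0% = DMSO only wells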
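Material: CHO-XBP1 cells stably carrying IRE1-XBP1-driven luciferase reporter | Medium: F12 with 10% serum | Compound dosing: 20 µM single concentration, DMSO 1% | Incubation: Overnight seeding at 37 °C, 6 h compound treatment at 37 °C | Detection: Steady-Glo luminescence read | Read-out basis: % activation of reporter signal versus tunicamycin and DMSO controls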
CSC inhib: blocks cancer stem cells; cancer stem cell-like cells viability, luminescence; inhibition, % at 7.5 µM; hit rate 1.1% among 300,000; AID 2717; in the data active = inhibition above about 75%; inconclusive = no clear call, values can overlap the other calls; tested in HMLE shEcad cells
Mdm2 MdmX PPI: inhibitors of human Mdm2/MdmX interaction | O15151+Q00987 | SaOS-2 split-luciferase Mdm2/MdmX complementation, luminescence | inhibition, % at 8 µM | hit rate 3% among 330,000 | AID 485346;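 active = inhibition of at least 50% at 8 µM in the primary screen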
Target sequence (O15151 whole entry, looked up): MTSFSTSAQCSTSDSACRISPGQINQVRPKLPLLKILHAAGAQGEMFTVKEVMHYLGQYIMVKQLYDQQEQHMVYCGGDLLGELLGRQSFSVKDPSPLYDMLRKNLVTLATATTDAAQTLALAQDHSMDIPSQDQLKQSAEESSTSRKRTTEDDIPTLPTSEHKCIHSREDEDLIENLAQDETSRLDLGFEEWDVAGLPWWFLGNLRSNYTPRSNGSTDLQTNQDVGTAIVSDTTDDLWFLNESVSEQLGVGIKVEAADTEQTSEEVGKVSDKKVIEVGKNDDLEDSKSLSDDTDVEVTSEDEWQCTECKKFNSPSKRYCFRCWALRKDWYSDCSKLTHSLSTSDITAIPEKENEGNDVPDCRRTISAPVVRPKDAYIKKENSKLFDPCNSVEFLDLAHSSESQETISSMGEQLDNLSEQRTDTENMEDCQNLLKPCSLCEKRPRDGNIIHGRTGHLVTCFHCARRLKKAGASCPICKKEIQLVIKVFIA
Target sequence (Q00987 whole entry, looked up): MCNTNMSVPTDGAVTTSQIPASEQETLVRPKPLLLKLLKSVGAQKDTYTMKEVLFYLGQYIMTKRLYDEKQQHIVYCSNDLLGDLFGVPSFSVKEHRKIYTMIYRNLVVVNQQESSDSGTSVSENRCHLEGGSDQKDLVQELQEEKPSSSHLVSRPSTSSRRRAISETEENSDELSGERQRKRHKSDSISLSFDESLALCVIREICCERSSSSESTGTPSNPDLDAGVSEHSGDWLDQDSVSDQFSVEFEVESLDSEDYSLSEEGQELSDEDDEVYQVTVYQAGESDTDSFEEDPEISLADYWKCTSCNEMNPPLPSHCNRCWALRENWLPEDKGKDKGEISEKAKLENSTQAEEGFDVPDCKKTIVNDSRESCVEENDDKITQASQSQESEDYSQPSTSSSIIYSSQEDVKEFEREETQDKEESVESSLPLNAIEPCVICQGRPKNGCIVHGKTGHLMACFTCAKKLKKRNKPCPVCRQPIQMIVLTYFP
SKKanGAS inh: inhibitors of SKKanGAS S. pyogenes growth in kanamycin (SK-promoter or general growth effect) | BacTiter-Glo, 6 h | hit rate 1.3% among 300,000 | inhibition, % at 7.5 µM;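 active = mean replicate score, as percent of positive control median, at least 50; inconclusive = mean below 50 but one replicate at or above 50; inactive = mean and every replicate below 50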;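 also: strain carries kanamycin resistance gene driven by streptokinase promoter and grows in 40 µg/ml kanamycin; loss of luminescence reflects streptokinase promoter inhibition or plain growth inhibition; 0% = median of DMSO wells and 100% = positive control at its reference dose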
CHOP UPR activ: activators of apoptotic arm of unfolded protein response (CHOP); CHO-CHOP luciferase reporter, UPR activation, luminescence; percent of tunicamycin response over DMSO baseline; AID 449763; activation, % at 10 µM; hit rate 0.34% among 330,000;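 active = at 10 µM dose, activation of 40% or more, normalized to positive control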;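 also: 100% = tunicamycin at 10 µg/mL and 0% = DMSO alone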
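Test system: CHO-CHOP cells, stable luciferase reporter of PERK-eIF2a-CHOP signalling | Quantity: 500 CHO-CHOP cells per well | Buffer or medium: F12 plus 10% serum | Compound dosing: 10 µM single point, 0.5% DMSO | Schedule: 6 h compound treatment, 37 °C | Signal: Luciferase luminescence | Control set: Tunicamycin high control, DMSO low control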
Beta apoptosis: blocks beta cell apoptosis. INS-1E cytokine-induced death, ATP luminescence, 48 h; percent of positive-control rescue, neutral wells zero. protection from apoptosis, % (test concentration not listed). hit rate 0.8% among 300,000;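 active = Every replicate reaches about 75%, or at least half do and their mean reaches it too, limit read from the data; inconclusive = At least half of replicates reach the limit but their mean does not; inactive = Under half of replicates reach the limit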;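 also: 0% = cytokine-treated negative control wells and 100% = positive control rescue; higher means more ATP so stronger rescue from cytokine killing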
Mdm2 MdmX conf: confirmation of human Mdm2/MdmX interaction inhibitors | shares compounds with Mdm2 MdmX PPI | Mdm2-MdmX binding, luminescent assay | inhibition, % at 8 µM | AID 489028 | hit rate 55% among 10,000; in the data active = inhibition above about 40%
FLuc counter: inhibits full-length luciferase, flagging false Mdm2/MdmX hits; inhibition, % at 8 µM; hit rate 77% among 6,200; SaOS-2 full-length luciferase counterscreen, luminescence; AID 504607; shares compounds with Mdm2 MdmX PPI;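 active = mean inhibition at 8 µM reaching about 37%, which flags the compound as non-specific, limit read from the data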;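 also: p53-null SaOS-2 cells with luciferase driven by a doxycycline-inducible promoter; compound on cells about two nights before reading with doxycycline added after day one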
* = called active by the depositor; ? = inconclusive; . = no result shown; + = active, no number. An excerpt weighted towards active compounds, which were near 4.8% of everything screened.

SMILES	XBP1 UPR activ	CSC inhib	Mdm2 MdmX PPI	SKKanGAS inh	CHOP UPR activ	Beta apoptosis	Mdm2 MdmX conf	FLuc counter
C=C[C@H](CC(C)C)N(Cc1ccccc1)S(=O)(=O)N(Cc1ccccc1)[C@@H](C=C)CC(C)C	-1	16	83*	.	7	84*	21	.
O=C(CCNC(=O)c1ccc(Cl)cc1)Nc1ccc(S(=O)(=O)N2CCCCC2)cc1	-3	4	23	2	-2	-2	.	.
COc1ccc(N(CC(=O)N2CCC(C(N)=O)CC2)S(=O)(=O)c2ccccc2)cc1	7	-8	7	0	0	-5	.	.
O=C(CCl)N(C/C=C/c1ccccc1)c1ccc2c(c1)OCCO2	-2	1	79*	17	9	-18	67*	26
Cc1ccc(Cl)c(NC(=O)CSc2n[nH]c(=O)n2C2CC2)c1Cl	-2	-9	9	.	-2	-9	.	.
Cc1cccc(N2N=C(C(=O)N3Cc4ccccc4CC3C(N)=O)CCC2=O)c1 (stereo not drawn)	-1	22	6	.	-2	-4	.	.
C[C@@H](C(=O)OCC(=O)c1ccccc1)N1C(=O)C2CCCCC2C1=O (stereo partly drawn)	-3	-10	14	.	2	1	.	.
CCOC(=O)C(C)N1C(=O)S/C(=C/c2ccc3c(c2)n(C)c(=O)n3C)C1=O (stereo not drawn)	1	6	51*	1	0	-17	19	.
COc1ccc(C2c3ccc4ccccc4c3Oc3ncn(CCO)c(=N)c32)cc1OC (stereo not drawn)	2	15	58*	2	0	4	33	.
CCOC(=O)/C=c1\s/c(=C\c2ccc3c(c2)OCCO3)c(=O)n1CC(=O)NCC1CCCO1 (stereo not drawn)	1	0	17	2	0	-10	.	.
O=C1CCc2cc(NS(=O)(=O)c3cc(F)ccc3F)cc3c2N1CC3	-1	-9	12	-3	-1	-2	.	.
N=C1C(c2nc3ccccc3s2)=C(O)CN1NC(=O)c1ccccc1[N+](=O)[O-]	-1	10	54*	-9	0	-1	1	.
O=C(CCCN1C(=O)/C(=C\c2cccs2)SC1=S)Nc1cccnc1	-1	-4	78*	-5	-1	-7	80*	25
CN(C)c1ccc(N=Nc2nc3ccccc3n2C)cc1	-8	20	60*	13	-11	62	49*	46*
C=C1C(=O)O[C@@]23[C@H]1CC[C@@H](C)[C@@H]2CC[C@@]1(C)O[C@@H]31	-4	17	71*	.	-1	-3	33	18
Clc1cccc(Nc2nc(-c3ccncc3)nc3ccccc23)c1	10	56	93*	-3	4	21	45*	18
COc1ccc(S(=O)(=O)N2CCCCCC2)cc1NC(=O)Cc1n[nH]c(=O)c2ccccc12	2	.	19	.	4	.	.	.
Cc1noc(C)c1COc1ccc(C(=O)OCC(=O)Nc2ccc(S(N)(=O)=O)cc2)cc1	-1	.	14	.	0	2	.	.
O=C(Nc1ccc(Cl)c(Cl)c1)Nc1ccc(N2CCCC2)c(S(=O)(=O)Nc2ccccc2Cl)c1	5	60	93*	28	19	12	95*	21
Cc1cc2ncn(/N=C/c3ccc([N+](=O)[O-])s3)c2cc1C	.	19	.	22	.	50	.	.
O=C1c2ccccc2C(=O)N1c1ncc(Cc2ccc(Cl)cc2)s1	.	-1	.	.	.	-6	.	.
COc1ccc(/C=C2\SC(=S)N(CCC(=O)NC3CCCC3)C2=O)cc1OC	-1	2	32	6	4	.	.	.
COc1c(O)cnn(-c2ccccc2)c1=O	-3	-6	-1	-2	1	-11	.	.
Cc1ccc(Nc2nc(N)nc(CCl)n2)c(C)c1	0	2	95*	44	37	-3	100*	53*
Cc1ccc(-n2cccc2/C=C2/C(=N)N3C(=NC2=O)SN=C3S(C)(=O)=O)cc1	-2	12	3	48	-2	1	.	.
SMILES	XBP1 UPR activ	CSC inhib	Mdm2 MdmX PPI	SKKanGAS inh	CHOP UPR activ	Beta apoptosis	Mdm2 MdmX conf	FLuc counter
CCOc1ccc(CC(=O)NNC(=S)NC)cc1Br	-4	1	-11	-4	-1	-2	.	.
CCOC(=O)CSc1nc2cc(C(=O)NCc3ccco3)ccc2c(=O)n1C1CCCCC1	-1	-11	-37	-15	1	-5	.	.
CN(C)CCCN(C(=O)c1ccc(C(=O)c2ccccc2)cc1)c1nc2cc3c(cc2s1)OCO3	-3	17	75*	2	0	-6	48*	32
Cc1ccc(-n2c(C)cc(/C=c3/sc4nc5ccccc5n4c3=O)c2C)cc1	-14	-8	82*	10	-9	1	61*	28
Cc1cccc(NC(=O)c2cc([N+](=O)[O-])ccc2Cl)c1O	.	7	.	-2	.	3	.	.
Fc1ccc(Nc2nc(-c3ccncc3)nc3ccccc23)cc1F	3	0	82*	13	1	8	81*	64*
N#CCCN(C(=O)COC(=O)CCc1c[nH]c2ccccc12)c1ccc(F)cc1	0	-11	-1	25	-2	9	.	.
CCCc1cnc(NCCNCC(O)COc2ccc(Cl)c(Cl)c2)nc1 (stereo not drawn)	-2	10	56*	7	1	22	24	.
CC1CC(C)CN(C2CCCCC2NS(=O)(=O)c2ccc(Cl)cc2)C1 (stereo not drawn)	-4	-2	11	-2	1	7	.	.
COc1c2c(cc3oc(=O)c4c5ccc(O)cc5oc4c13)OC(C)(C)CC2	7	-10	81*	3	8	7	63*	+
CSc1n[nH]c2nc3c(c(=O)n12)C1(CCCC1)Cc1ccccc1-3	0	28	6	9	0	-3	.	.
COC(=O)c1ccc(CSc2nnc(Nc3ccc(OC)cc3)s2)o1	-3	-3	29	1	0	-5	.	.
Cc1ccc(OCCn2cnc3c(N)ncnc32)cc1	2	-32	72*	-3	0	4	11	.
CC(Oc1ccc(Cl)cc1)C(=O)Nc1ccccc1C(=O)N1CCOCC1 (stereo not drawn)	0	-13	12	-5	1	-2	.	.
CCOC(=O)c1ccc(NC(=O)c2c(N)n(C)c(=O)n(C)c2=O)cc1	9	-24	85*	11	3	3	9	.
